Source: PubChem BioAssay
Compounds with a hit are over-represented: about 4.3% of the library has one in this group of screens.
Rtt109 HAT inh: inhibitors of C. albicans Rtt109/Vps75 HAT, primary screen, biochemical, ThioGlo CoA-SH fluorescence, plate reader; 330,000 compounds, 0.16% hits; AID 540336, 2011; purified Rtt109/Vps75, 4 h; inhibition, % at 34.9 µM; Histone acetyltransferase RTT109 (Candida albicans (strain SC5314 / ATCC MYA-2876)), …;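 active means inhibition of at least 50% in every replicate; inconclusive means best replicate reaches 50% inhibition but some replicates fall short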
Target sequence (Q5AAJ8 whole entry, looked up): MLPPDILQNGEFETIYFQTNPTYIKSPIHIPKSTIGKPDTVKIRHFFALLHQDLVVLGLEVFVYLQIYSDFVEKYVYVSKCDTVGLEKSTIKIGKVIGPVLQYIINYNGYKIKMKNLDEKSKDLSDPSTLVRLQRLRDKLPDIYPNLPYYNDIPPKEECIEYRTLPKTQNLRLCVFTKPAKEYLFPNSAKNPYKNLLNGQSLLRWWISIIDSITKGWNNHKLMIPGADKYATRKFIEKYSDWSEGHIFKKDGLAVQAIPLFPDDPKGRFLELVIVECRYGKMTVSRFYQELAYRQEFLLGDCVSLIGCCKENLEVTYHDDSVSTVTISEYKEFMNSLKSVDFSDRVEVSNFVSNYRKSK
ALR H2O2 inh: inhibitors of human ALR sulfhydryl oxidase, primary screen, biochemical, H2O2 detection, HRP-luminol luminescence, single point. 290,000 compounds, 3.8% hits. purified ALR, DTT oxidation. inhibition, % (test concentration not listed). FAD-linked sulfhydryl oxidase ALR (Homo sapiens), P55789;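 active means mean replicate inhibition above about 79%, with every replicate also reaching it, limit read from the data; inconclusive means only one of the two criteria met; inactive means mean below limit and not every replicate reaching it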
Target sequence (P55789 whole entry, looked up): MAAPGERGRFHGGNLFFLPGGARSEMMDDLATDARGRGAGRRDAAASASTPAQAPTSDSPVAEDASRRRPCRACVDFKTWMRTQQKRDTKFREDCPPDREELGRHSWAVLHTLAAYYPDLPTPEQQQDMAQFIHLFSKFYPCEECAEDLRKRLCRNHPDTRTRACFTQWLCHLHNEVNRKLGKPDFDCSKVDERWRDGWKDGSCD
CAL PDZ FP-1: untagged CAL PDZ binding inhibitors, primary screen, biochemical, fluorescence polarization, HTS; Golgi-associated PDZ and coiled-coil motif-containing protein (Homo sapiens), Q9HD26; purified CAL PDZ, TMR-peptide fluorescence polarization, 1 h; inhibition, % at 24.9 µM; 300,000 compounds, 0.92% hits;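 active means mean inhibition of at least 30% with at least half of replicates also reaching 30%; inconclusive means no clear call, values can overlap the other calls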;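 further: 0% = DMSO neutral control and 100% = excess unlabeled competitor peptide PRC23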
CAL PDZ FP-2: CAL PDZ peptide-binding inhibitors, primary screen, biochemical, fluorescence polarization, Cer-tagged CAL PDZ, HTS | Golgi-associated PDZ and coiled-coil motif-containing protein (Homo sapiens), Q9HD26 | purified CAL PDZ, TMR-peptide fluorescence polarization, 1 h | inhibition, % at 20 µM | 330,000 compounds, 0.02% hits;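 active means highest replicate inhibition of at least 40%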;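 further: plate controls were DMSO neutral control wells for no effect and unlabeled competitor peptide control wells for full effect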
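material = purified tagged CAL PDZ domain construct (CerCALP) | buffer or medium = sodium phosphate/NaCl buffer pH 7.4 with TCEP, IgG, Thesit | reagent = TMR-labelled reporter peptide T*-PRC34 bound in PDZ groove | incubation = 1 h room-temperature incubation prior to read | measured by = fluorescence polarization (mP) | evaluation = percent inhibition from loss of millipolarization | control set = unlabelled peptide and DMSO controls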
DYRK1A inh: rat Dyrk1A kinase inhibitors, primary screen, biochemical, single point, plate reader. ADP-Glo luminescence, NFATc1 peptide. Dual specificity tyrosine-phosphorylation-regulated kinase 1A (Rattus norvegicus), Q63470. inhibition, % at 12.5 µM. AID 504441, 2011. 310,000 compounds, 0.43% hits; in the data active means inhibition above about 50%;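 further: plate controls were vehicle with enzyme for no effect and no enzyme for full effect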
An asterisk follows results filed as active; ? = inconclusive; . = no result shown; + = active, no number.

SMILES	Rtt109 HAT inh	ALR H2O2 inh	CAL PDZ FP-1	CAL PDZ FP-2	DYRK1A inh
CCCCNC(=S)Nc1ccc(-c2nc3ccc(C)cc3s2)cc1	-2	.	-3	-3	3
COc1cc(C(=O)ON=C2C(C)=CC(=O)C=C2C)cc(OC)c1OC	-13	99*	.	21	1
COc1ccc(Nc2nc(Nc3ccc(OC)cc3)nc(-n3[nH]c(=O)c(C)c3C)n2)cc1	-1	84*	2	-1	-3
O=C(c1ccc(CS(=O)(=O)c2ccc(Br)cc2)o1)N1CCCCCC1	-1	-30	.	-1	16
Cc1ccc(C(=O)NC2CC(C)(C)NC(C)(C)C2)cc1S(=O)(=O)N1CCCCC1	-19	.	-1	-3	-2
O=C(NCc1ccccc1)c1nc(S(=O)(=O)Cc2ccccc2)ncc1Cl	?	-3	+	0	0
Cc1ccc2[nH]c(C(=O)O)c(NC(=O)CN3CCN(c4cccc(C)c4C)CC3)c2c1	-1	94*	.	1	5
COc1ccc(-n2nnnc2SCc2nc3ccccc3s2)cc1	-2	93*	-2	-2	1
COC(=O)CCC(=O)Nc1ccc(S(=O)(=O)Nc2cc(OC)nc(OC)n2)cc1	-1	-17	-1	0	-3
COC(=O)C1=CO[C@@H](O[C@@H]2O[C@H](CO)[C@@H](O)[C@H](O)[C@H]2O)C2C1C=C[C@@]2(O)CO (stereo partly drawn)	-2	-1	-5	1	1
COc1c(O)c(O)c2oc(-c3ccccc3)cc(=O)c2c1OC	14	51	4	1	.
O=C(O)c1c(-c2ccc(Cl)cc2)cn2ccccc12	-4	5	100*	-2	-1
O=C(NC(Cc1ccccc1)C(=O)O)/C(=C/c1ccc([N+](=O)[O-])cc1)NC(=O)c1ccccc1 (stereo not drawn)	7	96*	3	-1	6
Cc1cc(C(=O)OCC(=O)N(C)c2c(N)n(Cc3ccccc3)c(=O)[nH]c2=O)c(C)n1-c1ccccc1	-8	0	-2	-1	-7
Cc1cc(N=Cc2c(O)n(-c3ccc4c(c3)OCO4)c(=O)c3ccccc23)ccn1	-58	.	35*	-1	1
CCc1cccc(CC)c1NC(=O)COC(=O)C1(C)CC1(Cl)Cl (stereo not drawn)	31	-2	-6	0	-4
Cc1ccc(S(=O)(=O)N2CCN(CC(=O)N/N=C/c3ccc(C)o3)CC2)cc1	3	1	-15	1	4
COc1ccc(NC2CCCN(C(=O)CSc3ccncc3)C2)cc1 (stereo not drawn)	-7	99*	-7	-2	12
COc1ccc(N2C(=O)CC(Sc3nc4ccccc4s3)C2=O)cc1OC (stereo not drawn)	.	97*	-2	-3	24
Fc1ccc(-c2nnc(SCc3cccnc3)o2)cc1	3	-4	-4	0	9
COc1ccccc1CN1CCNC(=O)C1CC(=O)NCC1CCOCC1 (stereo not drawn)	-22	-5	2	-3	-4
Cc1ccc(C(=O)Nc2nc3nc(-c4ccccc4)cc(=O)n3[nH]2)cc1	-2	92*	4	0	5
CCOc1ccccc1NC(=O)C1CCCN1S(=O)(=O)c1ccccc1C(F)(F)F (stereo not drawn)	2	.	42*	0	.
COc1cc(CNc2ccc(CNc3ncn[nH]3)cc2)ccc1OCC(=O)NC(C)(C)C	-19	-3	2	-1	-8
Cc1ccc(C2C3C(=O)N(c4ccc(C)cc4)C(=O)C3N3CCCN23)cc1 (stereo not drawn)	3	31	-6	1	-7
SMILES	Rtt109 HAT inh	ALR H2O2 inh	CAL PDZ FP-1	CAL PDZ FP-2	DYRK1A inh
Nc1ccccc1C(=O)Nc1ccc(Cl)cc1Cl	0	-3	-6	-1	11
S=c1[nH]nc(Cc2ccccc2)n1-c1ccccc1	0	87*	-4	-1	-13
Cc1cc(C(=O)COC(=O)c2ccc(N)c([N+](=O)[O-])c2)c(C)n1Cc1ccc2c(c1)OCO2	-4	-14	123*	0	1
c1ccc(COc2ccc3nocc3c2)cc1	4	.	-4	0	2
C=CCn1c(-c2cccn(Cc3cccc(Cl)c3)c2=O)n[nH]c1=S	5	3	-6	-2	-1
COc1ccc(C(=O)NCc2nnc(SCC(=O)c3ccc(F)cc3)n2C)cc1OC	1	94*	-1	0	2
CC(NS(=O)(=O)c1ccc2c(c1)C(C)(C)C(=O)N2C)c1ccccc1 (stereo not drawn)	-4	-1	.	0	2
CCCn1cc(S(=O)(=O)c2ccc(OC)cc2)c(=O)c2cc(OC)ccc21	-1	-13	-3	-4	-1
COc1ccccc1N1CCN(S(=O)(=O)c2ccccc2)CC1	2	98*	.	-3	1
COc1cnn(-c2ccccc2)c(=O)c1SCc1ccc(Cl)cc1Cl	1	98*	-2	-1	7
CCN1CCN(C(=O)Nc2ccc(Cc3ccc(NC(=O)N4CCN(CC)CC4)cc3)cc2)CC1	11	99*	0	-1	32
O=C(Nc1ccccn1)NC1CCCCC1	3	4	4	.	6
CC1CCN(C(=O)CCc2nnc3ccc(N4CCC5(CC4)OCCO5)nn23)CC1	-6	-3	-2	-1	8
CC1(C)CC(=O)C2=C(C1)Nc1ccccc1NC2c1ccccc1F (stereo not drawn)	-7	98*	.	0	-3
CSc1cccc(CN(C)C(=O)C2CCC(=O)N(CCCN3CCCC3=O)C2)c1 (stereo not drawn)	2	-2	4	-2	5
CCOC(=O)N1CCC(NC(=O)CS(=O)Cc2nc(-c3ccccc3C)oc2C)CC1 (stereo not drawn)	7	99*	0	-1	-2
O=C(CSc1nc(-c2ccccc2)cc(C(F)(F)F)n1)N1CCOCC1	-1	-35	96*	-1	.
COc1ccccc1CNC(=O)COC(=O)c1cccnc1SCC(=O)NCc1ccccc1OC	0	.	83*	-6	0
Cc1cccc(NC(=O)COC(=O)c2ccc(S(=O)(=O)N3CCCC3)cc2)c1	-4	.	-10	-1	-5
COC(=O)C(NC(=O)c1ccccc1)(Nc1cc(C)cc(C)n1)C(F)(F)F (stereo not drawn)	4	-11	-5	0	1
Cc1ccc2nc(NC(=O)CN3C(=O)NC4(CCCCC4)C3=O)sc2c1	-2	-6	7	-1	9
COc1cc(NC(=O)CSc2nc(=O)n(CCN3CCOCC3)c3c2CCC3)cc(OC)c1	7	97*	7	-1	4
CCN(CC)c1ccc(C(=O)NN)cc1	0	2	1	-2	1
NC(=O)NC(=O)CC1S/C(=N/N=C/c2ccccc2)NC1=O (stereo not drawn)	19	69	0	-2	.
